From publication PMC3983674 (Journal of immunology (Baltimore, Md. : 1950), 2014)
Ends that are not written are not given here.

Tests used:
[1] = system: aminopeptidase; assay: Aminopeptidase activity in live PBMC; assay type: cell-based, human; details: for Effect on aminopeptidase activities: live PBMC, increasing concentrations, Fig 1C
[2] = system: chymotryptic activity of proteasomes; assay: Proteasome chymotryptic activity in live PBMC; assay type: cell-based, human; details: PI pretreatment 30 min 37°C, increasing concentrations, Fig 1C
Outline: (§1)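 Fresh PBMC were isolated from HIV-negative donor buffy coats by Ficoll-Hypaque and pretreated for 30 min at 37°C with increasing concentrations of test compound (DMSO solutions). Digitonin (0.0025% final) was added, then Suc-LLVY-Amc (chymotryptic) or BocLRR-Amc (tryptic), each at 50 µmol/L. Fluorescence was read every 5 min at 37°C. Maximum slope, minus no-cell background, was expressed as % of the DMSO control. MG-132 (10 µmol/L) was used as the specificity control. Data are from 6–8 donors.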

[3] = system: tryptic activity of proteasomes; assay: Proteasome tryptic activity in live PBMC; assay type: cell-based, human; details: increasing concentrations, Fig 1C
Outline: as §1

[4] = Cytosolic peptide stability assay; details: for A02-SL9 epitope half-life reduced by (fold vs control): average of 4 experiments, Fig 3B; for half-life: human, s9
[5] = system: caspase-like activity of proteasomes; assay: Proteasome caspase-like activity in live PBMC; assay type: cell-based, human; details: PI pretreatment 30 min 37°C, Fig 1C
[6] = system: purified mouse or human 20S proteasomes; details: ref [30]–[32]; cited from earlier work
[7] = system: HLA-matched B cells infected with VSVg-pseudotyped HIV; assay type: cell-based, human
[8] = system: PBMC cytosolic extracts; assay: HIV epitope processing assay; assay type: biochemical, human
[9] = system: proteasomal and aminopeptidase activities; assay: Proteasomal and aminopeptidase activities in PBMC; assay type: cell-based, human; details: unpublished data
[10] = in vitro; details: human, s9

With `COC(=O)N[C@H](C(=O)N[C@@H](Cc1ccccc1)[C@@H](O)CN(Cc1ccc(-c2ccccn2)cc1)NC(=O)[C@@H](NC(=O)OC)C(C)(C)C)C(C)(C)C` [Atazanavir] the “Effect on aminopeptidase activities” value [1] was “no change”, the “Effect on chymotryptic activity of proteasome” value [2] was “did not change” and the “Effect on proteasome tryptic activity” value [3] was “not affected”. For the same molecule, the “A02-SL9 epitope half-life reduced by (fold vs control)” value ([4]; PBMC extracts pretreated with 2 µM or 5 µM PI) was 1.33 fold.
In the case of `CC(C)c1nc(CN(C)C(=O)N[C@H](C(=O)N[C@@H](Cc2ccccc2)C[C@H](O)[C@H](Cc2ccccc2)NC(=O)OCc2cncs2)C(C)C)cs1` [Ritonavir], the “Effect on proteasomal caspase-like activity” value [5] is listed as “did not enhance”, the “Activity of purified mouse or human 20S proteasomes and proteasome activity in immortalized cells” value (“Activity … in immortalized cells” below) [6] is listed as “inhibit” and the “Kinetics of killing and maximum lysis by B57-ISW9 CTL” value [7] is listed as “enhanced”. For the same molecule, the “Kinetics of killing and maximum lysis by B57-KF11 CTL” value [7] was “slower and the maximum lysis reduced”, the “ISW9 as % of total peptides” value ([8]; 3ISW9 degradation, 10 µM PI, 60 min, 3% in control) was 14% and the “Production of A25-QW11 epitope from 3ISW9” value ([8]; supplemental figure 3) was “reduced”. For the same molecule, the “Production of B15-HL9 epitope from 3ISW9” value ([8]; supplemental figure 3) was “reduced” and the “Cytosolic stability of optimal epitopes derived from CMV, HCV, Influenza or EBV” value ([4]; several peptides, unpublished data) was “increasing”.
With `CC(C)Nc1cccnc1N1CCN(C(=O)c2cc3cc(NS(C)(=O)=O)ccc3[nH]2)CC1` [Delavirdine] the “Effect on the proteasomal and aminopeptidase activities” value [9] was “did not have any significant effect”.
With `Nc1ccn([C@@H]2CS[C@H](CO)O2)c(=O)n1` [lamivudine, Lamivudine] the “Effect on the proteasomal and aminopeptidase activities” value [9] was “did not have any significant effect”.
With ISPRTLNAW [ISW9] the half-life [10] was 14.8 min.
For `Cc1c(O)cccc1C(=O)N[C@@H](CSc1ccccc1)[C@H](O)CN1C[C@H]2CCCC[C@H]2C[C@H]1C(=O)NC(C)(C)C` [Nelfinavir], the “Effect on proteasomal caspase-like activity” value [5] is listed as “not affected”, the “Activity … in immortalized cells” value [6] is listed as “inhibit” and the “Effect on killing of HIV-infected cells by B57-ISW9 CTL” value [7] is listed as “had no effect”. The “Killing of HIV-infected cells by A11-ATK9 CTL, reduced by (fold vs DMSO)” value [7] was 4.8 fold, the “Killing of HIV-infected cells by B57-ISW9 CTL, inhibited (fold vs DMSO)” value [7] was 1.2 fold and the “Killing of HIV-infected cells by B57-KF11 CTL, reduced by (fold vs DMSO)” value [7] was 2.44 fold. For the same molecule, the “Lysis of HIV-infected cells by B57-TW10 CTL, decreased (fold vs DMSO)” value [7] was 1.46 fold and the “A02-SL9 epitope half-life reduced by (fold vs control)” value ([4]; […]) was 1.25 fold.
In the case of `CC(C)(C)NC(=O)[C@@H]1C[C@@H]2CCCC[C@@H]2CN1C[C@@H](O)[C@H](Cc1ccccc1)NC(=O)[C@H](CC(N)=O)NC(=O)c1ccc2ccccc2n1` [Saquinavir], the “Activity … in immortalized cells” value [6] is given as “inhibit” and the “2-ISW9 ([…]) precursor production vs control or Kaletra treatment” value ([8]; 3ISW9 degradation, 10 µM) is given as “at least twice less”.
In the case of `CC(C)(C)NC(=O)[C@@H]1CN(Cc2cccnc2)CCN1C[C@@H](O)C[C@@H](Cc1ccccc1)C(=O)N[C@H]1c2ccccc2C[C@H]1O` [Indinavir], the “Effect on aminopeptidase activities” value [1] is reported as “no change”, the “Effect on proteasomal caspase-like activity” value [5] is reported as “not affected” and the “Effect on proteasome tryptic activity” value [3] is reported as “not affected”. For the same molecule, the “Killing of HIV-infected cells by A11-ATK9 CTL, reduced by (fold vs DMSO)” value [7] was 3 fold and the “Killing of HIV-infected cells by B57-KF11 CTL, reduced by (fold vs DMSO)” value [7] was 1.9 fold.
In the case of `CC(C)C[C@H](NC(=O)[C@@H](O)[C@H](N)Cc1ccccc1)C(=O)O` [Bestatin], the “Aminopeptidase activity reduced by (fold compared to the control)” value ([1]; 120 µM) is reported as 20 fold and the “Aminopeptidase activity, max slope of fluorescence emission” value ([1]; PBMC, 120 µM inhibitor, Leu-amc, control max slope 145.35) is reported as 7.25.
Molecule `CC[C@H](C)[C@H](NC(=O)[C@@H](NC(=O)[C@H](CCC(=O)O)NC(=O)[C@@H]1CCCN1C(=O)[C@H](CO)NC(=O)[C@H](Cc1ccccc1)NC(=O)[C@H](C)NC(=O)[C@@H](N)CCCCN)C(C)C)C(=O)N1CCC[C@H]1C(=O)N[C@@H](CCSC)C(=O)N[C@@H](Cc1ccccc1)C(=O)O` [KF11] has a half-life [4] of 25.7 min.
For `CC(C)CN(C[C@@H](O)[C@H](Cc1ccccc1)NC(=O)O[C@H]1CO[C@H]2OCC[C@H]21)S(=O)(=O)c1ccc(N)cc1` [Darunavir], the “Effect on aminopeptidase activities” value [1] was “no change”, the “Effect on proteasomal caspase-like activity” value [5] was “not affected” and the “Effect on chymotryptic activity of proteasome” value [2] was “did not change”. The “Effect on proteasome tryptic activity” value [3] was “not affected”.
`CC[C@H](C)[C@H](NC(=O)[C@H](C)N)C(=O)N[C@@H](Cc1ccccc1)C(=O)N[C@@H](CCC(N)=O)C(=O)N[C@@H](CO)C(=O)N[C@@H](CO)C(=O)N[C@@H](CCSC)C(=O)N[C@H](C(=O)N[C@@H](CCCCN)C(=O)O)[C@@H](C)O` [ATK9] gave a half-life [4] of 37.2 min.
